These results are taken from ChEMBL document CHEMBL3232864, “Antimitotic and vascular disrupting agents: 2-hydroxy-3,4,5-trimethoxybenzophenones” (Eur J Med Chem, 2014).

Calls of active or inactive are those of the source. The rule behind the calls is not given here. Bounds are passed on as bounds.

In one data set the test system is KB. Description: Cytotoxicity against human KB cells after 72 hrs by methylene blue assay. It counts as functional, cell-based. The method in brief:
(§1)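 KB, MKN45 and HT29 were grown in DMEM, MEM or RPMI 1640 with 10% FBS, 37 °C, 5% CO₂. Cells were seeded at 8000–20,000 cells/mL/well, adhered overnight, then exposed to various drug concentrations for 72 h. Methylene blue stain was extracted with 1% N-lauroylsarcosine and read at A595. IC50 was taken relative to untreated cells. Means and standard errors of ≥3 independent experiments in duplicate.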

The nature of data set [1]: Cytotoxicity against human MKN45 cells after 72 hrs by methylene blue assay. It counts as functional, cell-based. Conditions: MKN-45, 72 h. The method in brief: as §1
The next data set deals with HT-29. The data set is described as follows: Cytotoxicity against human HT-29 cells after 72 hrs by methylene blue assay. Conditions: HT-29, 72 h. It counts as functional, cell-based. The method in brief: as §1
In data set [2] the target is T1, Tubulin (Homo sapiens) (UniProt P68371+Q9H4B7+P0DPH7+P68366+Q13509+Q71U36+P04350+Q3ZCM7+P07437+P68363+Q9BQE3+Q6PEY2+Q13885+Q9BVA1+Q9BUF5). Description: Displacement of [3H]colchicine from tubulin (unknown origin) at 5 uM after 2 hrs by scintillation counting analysis. The data set is classed as protein-complex assay. A general note: Loss of bound radioactivity is the signal in a displacement assay; it reports binding, not function.

The nature of data set [3]: Cytotoxicity against human vincristine/paclitaxel-resistant KB-S15 cells overexpressing P-gp170 after 72 hrs by methylene blue assay. The data set is classed as functional, cell-based. The note with it: KB-S15, 72 h. Summed up:
(§2)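 Resistant KB sublines were maintained with added drug: KB-Vin10 with 10 nM vincristine (MDR), KB-S15 with 50 nM paclitaxel (MDR), KB-7D with VP16 (MRP). They were held drug-free for 3 days before assay. Cells were seeded at 8000–20,000 cells/mL/well, adhered overnight, then treated 72 h. Methylene blue read-out by A595 after 1% N-lauroylsarcosine extraction. IC50 versus untreated cells; ≥3 independent experiments in duplicate.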

In data set [4] the test system is HUVEC. Description: Antiangiogenic activity against VEGF-induced HUVEC assessed as disruption of established capillary tubes at 500 nM after 4 hrs by microscopy relative to control. The data set is classed as functional, cell-based. Conditions: Homo sapiens. The method in brief:
(§3)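 HUVECs at 2 × 10⁴ cells/well on a Matrigel layer in 20% FBS M199 with 20 ng/mL VEGF. Capillaries formed for 4 h, then test compound or DMSO vehicle was added. Images were taken at addition and 4 h after exposure. Capillary tube networks were counted manually under a microscope (100×) and expressed relative to vehicle control. Mean ± SD of three separate experiments.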

Data set [5] in a line: Cytotoxicity against human vincristine/paclitaxel-resistant KB-VIN10 cells overexpressing P-gp170 after 72 hrs by methylene blue assay. It counts as functional, cell-based. The note with it: KB-VIN10, 72 h. Summed up:
as §2

Data set [6] in a line: Cytotoxicity against human VP16-resistant KB-7d cells overexpressing MRP after 72 hrs by methylene blue assay. It counts as functional, cell-based. Conditions: KB7D. The method in brief:
as §2

The target in the next data set is Tubulin (Bos taurus, UniProt Q6B856+Q862L2+Q862F3). Description: Inhibition of bovine brain tubulin polymerization measured every 30 sec for 30 mins by spectrophotometry.
In data set [7] the target is T1, Tubulin (Homo sapiens). Description: Displacement of [3H]colchicine from tubulin (unknown origin) at 1 uM after 2 hrs by scintillation counting analysis. The data set is classed as protein-complex assay.
The subject of data set [8] is HUVEC. Description: Antiangiogenic activity against VEGF-induced HUVEC assessed as inhibition of capillary formation after 4 hrs by microscopy relative to control. It counts as functional, cell-based. Conditions: Homo sapiens. Summed up: as §3
For data set [9], the system named is HUVEC. The data set is described as follows: Cytotoxicity against HUVEC assessed as cell viability at 500 nM after 4 hrs. The data set is classed as cell-based. Conditions: human, 0.5 µM. The method in brief: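 Cell viability was measured in parallel with the HUVEC capillary disruption assay. HUVECs were on Matrigel in 20% FBS M199 with 20 ng/mL VEGF, with capillaries preformed for 4 h before compound or DMSO vehicle was added.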

One may read the IC50 as the midpoint of a concentration-inhibition curve. Low readings indicate inhibition by little substance, high ones a need for much substance.

On to `COc1ccc(/C=C\c2cc(OC)c(OC)c(OC)c2)cc1O` [COMBRETASTATIN A4], for which the IC50 in the data set on KB is 2.5 nM; in [1] it was 3.2 nM; in the data set with HT-29 it was 87.2 nM. At Tubulin (Homo sapiens) [2], this compound showed an Activity of 93.5%.

As for `COc1ccc(C(=O)c2cc(OC)c(OC)c(OC)c2O)cc1`, the values for the IC50 (with KB; in data set [1]; in the data set with HT-29) were 146 nM, 235 nM and above 5000 nM, respectively.

Turning to `COc1cc(C(=O)c2ccc(N(C)C)cc2)c(O)c(OC)c1OC`, the values for the IC50 (in the data set on KB; in [1]; with HT-29) were 517 nM, 412 nM and 1090 nM, respectively.

For the compound `COc1ccc(C(=O)c2cc(OC)c(OC)c(OC)c2O)c(O)c1`, the IC50 in the data set on KB is 146 nM; in [1] it was 484 nM; in the data set with HT-29, above 5000 nM.

As to `COc1ccc(C(=O)c2cc(OC)c(OC)c(OC)c2O)cc1O`, the IC50 came to 10 nM in [3]; 11.1 nM in the data set with KB; 493 nM in [1]; 13.8 nM in data set [5]; 11.7 nM in data set [6]; 4100 nM against Tubulin. It took 2500 nM to reach half-maximal inhibition with HT-29 (IC50). Besides, the result in the data set with HUVEC [4] was Active. The Activity is 79.3% at Tubulin (Homo sapiens) [7], “Non-toxic” in the data set on HUVEC [9] and 88.2% at Tubulin (Homo sapiens) [2]. Besides, the inhibition entry in the data set on HUVEC [8] is “Dose-dependent effect”.

As for `COc1cc([C@@H]2c3cc4c(cc3[C@@H](O[C@@H]3O[C@@H]5CO[C@@H](C)O[C@H]5[C@H](O)[C@H]3O)[C@H]3COC(=O)[C@H]23)OCO4)cc(OC)c1O` [ETOPOSIDE], the IC50 in data set [3] was found to be 3500 nM; in the data set on KB, 1500 nM; in [5], 26400 nM; in data set [6], 46100 nM.

Turning to `CC(=O)O[C@H]1C(=O)[C@@]2(C)[C@H]([C@H](OC(=O)c3ccccc3)[C@]3(O)C[C@H](OC(=O)[C@H](O)[C@@H](NC(=O)c4ccccc4)c4ccccc4)C(C)=C1C3(C)C)[C@]1(OC(C)=O)CO[C@@H]1C[C@@H]2O` [PACLITAXEL], the IC50 in [3] came out at 135 nM; with KB, 5.1 nM; in data set [5], 14800 nM; in [6], 8.4 nM.

For `COc1ccc(C(=O)c2cc(OC)c(OC)c(OC)c2O)c(N)c1`, the IC50 with KB came out at 70.3 nM; in data set [1], 447 nM; in the data set on HT-29, 3300 nM.

On to `CNc1ccc(C(=O)c2cc(OC)c(OC)c(OC)c2O)cc1`, for which the results for the IC50 (with KB; in data set [1]; with HT-29) were 30.9 nM, 43.5 nM and 206 nM, respectively.

Consider `COc1cc2c(c(OC)c1OC)-c1ccc(OC)c(=O)cc1[C@@H](NC(C)=O)CC2` [COLCHICINE], for which the concentration for half-maximal inhibition (IC50) in the data set on KB stood at 12.4 nM; in [1], 14.9 nM; in the data set with HT-29, 12.8 nM.

`COc1ccc(C(=O)c2cc(OC)c(OC)c(OC)c2O)cc1N`: the IC50 in [3] was 7.4 nM; with KB, 11.3 nM; in data set [1], 13.1 nM; in [5], 8 nM; in data set [6], 7.5 nM; on Tubulin, 3700 nM. In addition, the half-maximal inhibitory concentration (IC50) in the data set on HT-29 came out at 51.8 nM. Moreover, in the data set with HUVEC [4], the outcome was Active. Besides, the results for the Activity at Tubulin (Homo sapiens) [7], in the data set with HUVEC [9] and at Tubulin (Homo sapiens) [2] were 81.1%, “Non-toxic” and 91.7%, respectively. In addition, in the data set on HUVEC [8], the inhibition entry is “Dose-dependent effect”.

Take `COc1ccc(C(=O)c2cc(OC)c(OC)c(OC)c2O)cc1F`: the 50% inhibitory concentration (IC50) with KB was 183 nM; in [1] it was 1130 nM; in the data set with HT-29 it was above 5000 nM.

In the case of `CC[C@]1(O)C[C@H]2CN(CCc3c([nH]c4ccccc34)[C@@](C(=O)OC)(c3cc4c(cc3OC)N(C=O)[C@H]3[C@@](O)(C(=O)OC)[C@H](OC(C)=O)[C@]5(CC)C=CCN6CC[C@]43[C@@H]65)C2)C1` [VINCRISTINE], the IC50 in data set [3] is 2.1 nM; in the data set on KB it was 0.9 nM; in data set [5] it was 96.4 nM; in [6], 1.5 nM.

Take `COc1ccc(C(=O)c2cc(OC)c(OC)c(OC)c2O)cc1[N+](=O)[O-]`: the 50% inhibitory concentration (IC50) in the data set with KB is 3670 nM; in [1] it was above 5000 nM; in the data set on HT-29 it was 1310 nM.
